# From ChEMBL document CHEMBL1255501, “Heteroresistance of Cryptococcus gattii to fluconazole” (2010)
# Experiments:
# Format in all cases: functional, Cryptococcus bacillisporus
# [1] = test system: Cryptococcus gattii species complex; assay: Antimicrobial activity against Cryptococcus gattii serotype B isolate RAM002 assessed as heteroresistant isolates at 4 ug/ml
# Summary of the method: (§1)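 Population analysis: saline cell suspensions (1 × 103 to 4 × 10^3 CFU/ml) plated on plain YPD agar or YPD agar with various fluconazole concentrations; growth recorded after 72 h at 30°C; percentage of resistant subpopulation at each drug level calculated relative to drug-free plate growth.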
# [2] = test system: Cryptococcus gattii species complex; assay: Antimicrobial activity against Cryptococcus gattii serotype C isolate NIH403 assessed as concentration required for heteroresistance
# Summary of the method: (§2)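 […] on YPD agar at 4 to 128 μg/ml. The lowest drug concentration at which minor resistant subpopulations emerged within the patch was scored as the strain's level of heteroresistance.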
# [3] = test system: Cryptococcus gattii species complex; assay: Antimicrobial activity against Cryptococcus gattii serotype B isolate NIH744 assessed as concentration required for heteroresistance
# Summary of the method: (§3)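 Fluconazole spot test: 10-fold serial dilutions of each single-colony-purified strain spotted on YPD agar alone and YPD agar with fluconazole at 4 to 128 μg/ml. The level of heteroresistance to fluconazole (LHF) is the lowest drug concentration at which minor resistant subpopulations emerge within the spot.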
# [4] = test system: Cryptococcus gattii species complex; assay: Antimicrobial activity against Cryptococcus gattii serotype C isolate H0058-1-1941 assessed as heteroresistant isolates at 16 ug/ml; summary of the method: as §1
# [5] = test system: Cryptococcus gattii species complex; assay: Antimicrobial activity against Cryptococcus gattii serotype B isolate RB-3 assessed as concentration required for heteroresistance
# [6] = test system: Cryptococcus gattii species complex; assay: Antimicrobial activity against Cryptococcus gattii serotype C isolate H0058-1-818 assessed as heteroresistant isolates at 8 ug/ml; summary of the method: as §1
# [7] = test system: Cryptococcus gattii species complex; assay: Antimicrobial activity against Cryptococcus gattii serotype B isolate RB-33 assessed as concentration required for heteroresistance
# [8] = test system: Cryptococcus gattii species complex; assay: Antimicrobial activity against Cryptococcus gattii serotype B isolate NIH367 assessed as heteroresistant isolates at 16 ug/ml
# Summary of the method: (§4)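 Population analysis: cells suspended in sterile saline at 1 × 10³ to 4 × 10³ CFU/ml and plated on plain YPD agar or YPD agar with various fluconazole concentrations. Plates incubated at 30°C for 72 h. The resistant subpopulation at each concentration is recorded as a percentage of the population.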
# [9] = test system: Cryptococcus gattii species complex; assay: Antimicrobial activity against Cryptococcus gattii serotype C isolate H0058-1-78 assessed as heteroresistant isolates at 8 ug/ml; summary of the method: as §1
# [10] = test system: Cryptococcus gattii species complex; assay: Antimicrobial activity against Cryptococcus gattii serotype B isolate VPB571-058 assessed as concentration required for heteroresistance
# [11] = test system: Cryptococcus gattii species complex; assay: Antimicrobial activity against Cryptococcus gattii serotype B isolate NIH184 assessed as heteroresistant isolates at 8 ug/ml; summary of the method: as §4
# [12] = test system: Cryptococcus gattii species complex; assay: Antimicrobial activity against Cryptococcus gattii serotype B isolate NIH409 assessed as heteroresistant isolates at 8 ug/ml; summary of the method: as §4
# [13] = test system: Cryptococcus gattii species complex; assay: Antimicrobial activity against Cryptococcus gattii serotype B isolate NIH535 assessed as heteroresistant isolates at 2 ug/ml; summary of the method: as §4
# [14] = test system: Cryptococcus gattii species complex; assay: Antimicrobial activity against Cryptococcus gattii serotype B isolate NIH771 assessed as heteroresistant isolates at 4 ug/ml; summary of the method: as §1
# [15] = test system: Cryptococcus gattii species complex; assay: Antimicrobial activity against Cryptococcus gattii serotype B isolate B5763 assessed as heteroresistant isolates at 8 ug/ml; summary of the method: as §4
# [16] = test system: Cryptococcus gattii species complex; assay: Antimicrobial activity against Cryptococcus gattii serotype C isolate NIH312 assessed as concentration required for heteroresistance; summary of the method: as §2
# [17] = test system: Cryptococcus deuterogattii; assay: Antimicrobial activity against Cryptococcus gattii serotype B isolate NIH444 assessed as heteroresistant isolates at 8 ug/ml; summary of the method: as §4
# [18] = test system: Cryptococcus gattii species complex; assay: Antimicrobial activity against Cryptococcus gattii serotype B isolate NIH535 assessed as heteroresistant isolates at 4 ug/ml; summary of the method: as §4
# [19] = test system: Cryptococcus gattii species complex; assay: Antimicrobial activity against Cryptococcus gattii serotype C isolate NIH298 assessed as heteroresistant isolates at 4 ug/ml
# Summary of the method: (§5)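 Cell suspensions of 1 × 10^3 to 4 × 10^3 CFU/ml were made in sterile saline and plated on plain YPD agar or YPD agar with various fluconazole concentrations. Plates were incubated at 30°C for 72 h, and the percentage of resistant subpopulation emerging was recorded.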
# [20] = test system: Cryptococcus gattii species complex; assay: Antimicrobial activity against Cryptococcus gattii serotype B isolate NIH771 assessed as heteroresistant isolates at 2 ug/ml; summary of the method: as §4
# [21] = test system: Cryptococcus gattii species complex; assay: Antimicrobial activity against Cryptococcus gattii serotype C isolate H0058-1-1686 assessed as heteroresistant isolates at 4 ug/ml; summary of the method: as §1
# [22] = test system: Cryptococcus gattii species complex; assay: Antimicrobial activity against Cryptococcus gattii serotype B isolate NIH286 assessed as heteroresistant isolates at 8 ug/ml; summary of the method: as §4
# [23] = test system: Cryptococcus gattii species complex; assay: Antimicrobial activity against Cryptococcus gattii serotype B isolate RAM-002 assessed as concentration required for heteroresistance
# [24] = test system: Cryptococcus gattii species complex; assay: Antimicrobial activity against Cryptococcus gattii serotype B isolate NIH412 assessed as heteroresistant isolates at 4 ug/ml; summary of the method: as §4
# [25] = test system: Cryptococcus gattii species complex; assay: Antimicrobial activity against Cryptococcus gattii serotype B isolate NIH184 assessed as heteroresistant isolates at 16 ug/ml; summary of the method: as §4
# [26] = test system: Cryptococcus gattii species complex; assay: Antimicrobial activity against Cryptococcus gattii serotype C isolate NIH187 assessed as concentration required for heteroresistance
# [27] = test system: Cryptococcus gattii species complex; assay: Antimicrobial activity against Cryptococcus gattii serotype C isolate H0058-1-2023 assessed as heteroresistant isolates at 2 ug/ml; summary of the method: as §1
# [28] = test system: Cryptococcus gattii species complex; assay: Antimicrobial activity against Cryptococcus gattii serotype B isolate RAM-005 assessed as concentration required for heteroresistance
# [29] = test system: Cryptococcus gattii species complex; assay: Antimicrobial activity against Cryptococcus gattii serotype B isolate NIH189 assessed as heteroresistant isolates at 8 ug/ml; summary of the method: as §4
# [30] = test system: Cryptococcus gattii species complex; assay: Antimicrobial activity against Cryptococcus gattii serotype B isolate B5765 assessed as heteroresistant isolates at 2 ug/ml; summary of the method: as §4
# [31] = test system: Cryptococcus gattii species complex; assay: Antimicrobial activity against Cryptococcus gattii serotype B isolate NIH190 assessed as heteroresistant isolates at 2 ug/ml; summary of the method: as §4
# [32] = test system: Cryptococcus gattii species complex; assay: Antimicrobial activity against Cryptococcus gattii serotype B isolate NIH767 assessed as concentration required for heteroresistance; summary of the method: as §3
# [33] = test system: Cryptococcus gattii species complex; assay: Antimicrobial activity against Cryptococcus gattii serotype B isolate NIH189 assessed as concentration required for heteroresistance; summary of the method: as §3
# [34] = test system: Cryptococcus gattii species complex; assay: Antimicrobial activity against Cryptococcus gattii serotype C isolate NIH18 assessed as heteroresistant isolates at 4 ug/ml; summary of the method: as §1
# [35] = test system: Cryptococcus gattii species complex; assay: Antimicrobial activity against Cryptococcus gattii serotype B isolate NIH367 assessed as heteroresistant isolates at 4 ug/ml; summary of the method: as §4
# [36] = test system: Cryptococcus gattii species complex; assay: Antimicrobial activity against Cryptococcus gattii serotype C isolate NIH298 assessed as heteroresistant isolates at 2 ug/ml; summary of the method: as §5
# [37] = test system: Cryptococcus gattii species complex; assay: Antimicrobial activity against Cryptococcus gattii serotype B isolate NIH190 assessed as heteroresistant isolates at 4 ug/ml; summary of the method: as §4
# [38] = test system: Cryptococcus gattii species complex; assay: Antimicrobial activity against Cryptococcus gattii serotype B isolate NIH286 assessed as heteroresistant isolates at 4 ug/ml; summary of the method: as §4
# [39] = test system: Cryptococcus gattii species complex; assay: Antimicrobial activity against Cryptococcus gattii serotype C isolate H0058-1-1941 assessed as concentration required for heteroresistance
# [40] = test system: Cryptococcus deuterogattii; assay: Antimicrobial activity against Cryptococcus gattii serotype B isolate NIH444 assessed as heteroresistant isolates at 32 ug/ml; summary of the method: as §4
# [41] = test system: Cryptococcus gattii species complex; assay: Antimicrobial activity against Cryptococcus gattii serotype B isolate B5788 assessed as heteroresistant isolates at 8 ug/ml; summary of the method: as §4
# [42] = test system: Cryptococcus gattii species complex; assay: Antimicrobial activity against Cryptococcus gattii serotype C isolate H0058-1-1875 assessed as concentration required for heteroresistance
# [43] = test system: Cryptococcus gattii species complex; assay: Antimicrobial activity against Cryptococcus gattii serotype B isolate B5765 assessed as concentration required for heteroresistance; summary of the method: as §3
structure (smiles),measurement,setting,value
OC(Cn1cncn1)(Cn1cncn1)c1ccc(F)cc1F [FLUCONAZOLE],Activity,[1],100%
same,Activity,[2],16 µg/mL
same,Activity,[3],32 µg/mL
same,Activity,[4],100%
same,Activity,[5],8 µg/mL
same,Activity,[6],100%
same,Activity,[7],32 µg/mL
same,Activity,[8],9%
same,Activity,[9],100%
same,Activity,[10],32 µg/mL
same,Activity,[11],100%
same,Activity,[12],100%
same,Activity,[13],100%
same,Activity,[14],100%
same,Activity,[15],0.03%
same,Activity,[16],32 µg/mL
same,Activity,[17],100%
same,Activity,[18],0.1%
same,Activity,[19],100%
same,Activity,[20],100%
same,Activity,[21],100%
same,Activity,[22],100%
same,Activity,[23],32 µg/mL
same,Activity,[24],0.07%
same,Activity,[25],35%
same,Activity,[26],32 µg/mL
same,Activity,[27],100%
same,Activity,[28],32 µg/mL
same,Activity,[29],100%
same,Activity,[30],100%
same,Activity,[31],100%
same,Activity,[32],32 µg/mL
same,Activity,[33],16 µg/mL
same,Activity,[34],100%
same,Activity,[35],100%
same,Activity,[36],100%
same,Activity,[37],100%
same,Activity,[38],100%
same,Activity,[39],32 µg/mL
same,Activity,[40],0.5%
same,Activity,[41],5.7%
same,Activity,[42],32 µg/mL
same,Activity,[43],16 µg/mL
